The values below come from ChEMBL document CHEMBL2321840, “Synthesis and structure-activity relationships of indazole arylsulfonamides as allosteric CC-chemokine receptor 4 (CCR4) antagonists” (J Med Chem, 2013).

Structures are written as SMILES. ≈ marks a conversion by molar mass, not a printed value.

In series [1] the target is T1, C-C chemokine receptor type 4 (Homo sapiens, UniProt P51679).
T1 sequence (P51679 whole entry): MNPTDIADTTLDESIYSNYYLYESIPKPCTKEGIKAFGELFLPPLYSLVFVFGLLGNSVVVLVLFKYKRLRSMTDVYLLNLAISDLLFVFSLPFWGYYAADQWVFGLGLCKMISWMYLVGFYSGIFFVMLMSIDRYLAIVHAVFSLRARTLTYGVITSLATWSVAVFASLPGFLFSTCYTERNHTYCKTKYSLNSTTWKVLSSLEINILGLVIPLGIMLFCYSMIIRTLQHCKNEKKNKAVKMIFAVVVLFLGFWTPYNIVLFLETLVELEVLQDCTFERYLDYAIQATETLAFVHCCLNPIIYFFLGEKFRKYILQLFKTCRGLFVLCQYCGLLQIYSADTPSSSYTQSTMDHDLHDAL
Briefly: Antagonist activity at human recombinant CCR4 receptor expressed in CHO cell membranes by [35S]GTPgammaS binding assay. The format is functional.

Series [2] can be described thus: Equilibrium solubility of the compound in fed-state simulated intestinal fluid at pH 6.5 after 24 hrs by HPLC analysis. The format is physicochemical. In short, it runs like this:
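Solid compound was equilibrated 24 h in the stated medium: water, SGF pH 1.6, FeSSIF pH 6.5, FaSSIF pH 6.5 or saline. Dissolved compound was quantified by HPLC.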

For series [3], the system named is HepG2. Nature of the series: Cytotoxicity in human HepG2 cells assessed as effect on mitochondria. The format is cell-based.

Consider `COc1cccc2c1c(NS(=O)(=O)c1ccc(Cl)s1)nn2Cc1cccc(CNC(=O)C(C)(C)O)c1`, for which the concentration for half-maximal inhibition (IC50) (in general, the concentration that inhibits the measured activity by half) in series [1] was 39.8 nM. In addition, the thermodynamic solubility (usually solubility found after equilibrating the solid with the medium) at 24 h in series [2] is 23 µg/mL (≈ 41.9 µM). Also, the Activity entry in series [3] is “Non-toxic”.
